Reference: ChEMBL document CHEMBL1255410, “Activity of the investigational fluoroquinolone finafloxacin against ciprofloxacin-sensitive and -resistant Acinetobacter baumannii isolates” (2010)
≈ marks a conversion by molar mass, not a printed value.

Legend:
Format in all cases: functional
Acinetobacter baumannii [1] = experiment: Antimicrobial activity against Acinetobacter baumannii isolate 60 harboring GyrA Ser83-Leu and ParC Ser80-Leu mutation at pH 7.2
Outline: (§1)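 Agar dilution MIC on Mueller-Hinton agar under standard conditions (pH 7.2). Antibiotic-containing plates were made the same day from freshly prepared medium. Agar pH was checked after solidifying. Both fluoroquinolones were tested simultaneously against A. baumannii isolates with characterized gyrA/parC genes. MICs are in μg/ml.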

Acinetobacter baumannii [2] = experiment: Antimicrobial activity against Acinetobacter baumannii isolate 6 at pH 5.8
Outline: (§2)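 Agar dilution MIC on Mueller-Hinton agar acidified to pH 5.8 with HCl before the antibiotic-containing plates were poured. Agar pH was checked after solidifying. Plates were made the same day from fresh medium. Both fluoroquinolones were tested simultaneously against A. baumannii isolates with characterized gyrA/parC genes. MICs are in μg/ml.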

Acinetobacter baumannii [3] = experiment: Antimicrobial activity against Acinetobacter baumannii isolate 40 harboring GyrA Ser83-Leu mutation at pH 5.8
Outline: (§3)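 Agar dilution MIC on Mueller-Hinton agar. For the acidic condition, HCl was added to bring the agar to pH 5.8 before pouring the antibiotic plates, and the pH was checked after the agar set. The standard condition was pH 7.2. Both drugs' plates were made the same day from fresh medium, and MICs were read at the same time.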

Acinetobacter baumannii [4] = experiment: Antimicrobial activity against Acinetobacter baumannii isolate 53 harboring GyrA Ser83-Leu and ParC Ser80-Leu mutation at pH 5.8; outline: as §3
Acinetobacter baumannii [5] = experiment: Antimicrobial activity against Acinetobacter baumannii isolate 21 harboring GyrA Ser83-Leu mutation at pH 7.2
Outline: (§4)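 MIC by agar dilution on Mueller-Hinton agar under standard conditions (pH 7.2), against isolates with characterized gyrA/parC genes. Agar pH was checked after solidifying. Plates for both drugs were prepared the same day from freshly made media, and MICs were determined simultaneously with the pH 5.8 set.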

Acinetobacter baumannii [6] = experiment: Antimicrobial activity against Acinetobacter baumannii isolate 61 harboring GyrA Ser83-Leu and ParC Ser80-Leu mutation at pH 5.8; outline: as §2
Acinetobacter baumannii [7] = experiment: Antimicrobial activity against Acinetobacter baumannii isolate 7 at pH 7.2; outline: as §1
Acinetobacter baumannii [8] = experiment: Antimicrobial activity against Acinetobacter baumannii isolate 34 harboring GyrA Ser83-Leu mutation at pH 5.8; outline: as §3
Acinetobacter baumannii [9] = experiment: Antimicrobial activity against Acinetobacter baumannii isolate 62 harboring GyrA Ser83-Leu and ParC Ser80-Leu mutation at pH 7.2; outline: as §1
Acinetobacter baumannii [10] = experiment: Antimicrobial activity against Acinetobacter baumannii isolate 46 harboring GyrA Ser83-Leu and ParC Ser80-Leu mutation at pH 5.8; outline: as §3
Acinetobacter baumannii [11] = experiment: Antimicrobial activity against Acinetobacter baumannii isolate 11 at pH 5.8
Outline: (§5)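 MIC by agar dilution on Mueller-Hinton agar acidified to pH 5.8 with HCl before antibiotic-containing plates were poured. Agar pH was rechecked once the agar had solidified. Isolates had characterized gyrA/parC genes. Plates for both drugs were made the same day from fresh media, and MICs were read in parallel with the standard-pH set.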

Acinetobacter baumannii [12] = experiment: Antimicrobial activity against Acinetobacter baumannii isolate 41 harboring GyrA Ser83-Leu mutation at pH 7.2; outline: as §3
Acinetobacter baumannii [13] = experiment: Antimicrobial activity against Acinetobacter baumannii isolate 49 harboring GyrA Ser83-Leu and ParC Ser80-Leu mutation at pH 7.2; outline: as §3
Acinetobacter baumannii [14] = experiment: Antimicrobial activity against Acinetobacter baumannii isolate 14 at pH 7.2; outline: as §4
Acinetobacter baumannii [15] = experiment: Antimicrobial activity against Acinetobacter baumannii isolate 26 harboring GyrA Ser83-Leu mutation at pH 7.2; outline: as §4
Acinetobacter baumannii [16] = experiment: Antimicrobial activity against Acinetobacter baumannii isolate 63 harboring GyrA Ser83-Leu and ParC Glu84-Lys mutation at pH 7.2; outline: as §1
Acinetobacter baumannii [17] = experiment: Antimicrobial activity against Acinetobacter baumannii isolate 65 harboring GyrA Ser83-Leu and ParC Ser80-Leu mutation at pH 7.2; outline: as §1
Acinetobacter baumannii [18] = experiment: Antimicrobial activity against Acinetobacter baumannii isolate 58 harboring GyrA Ser83-Leu and ParC Ser80-Leu mutation at pH 7.2; outline: as §1
Acinetobacter baumannii [19] = experiment: Antimicrobial activity against Acinetobacter baumannii isolate 50 harboring GyrA Ser83-Leu and ParC Ser80-Leu mutation at pH 5.8; outline: as §3
Acinetobacter baumannii [20] = experiment: Antimicrobial activity against Acinetobacter baumannii isolate 9 at pH 5.8; outline: as §2
Acinetobacter baumannii [21] = experiment: Antimicrobial activity against Acinetobacter baumannii isolate 4 at pH 5.8
Outline: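 Agar dilution MIC on Mueller-Hinton agar acidified with HCl before pouring antibiotic plates; agar pH checked after setting. Isolate has characterized gyrA/parC genes. Plates made the same day from fresh medium, and both drugs tested at the same time. Read-out: MIC (μg/ml).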

Acinetobacter baumannii [22] = experiment: Antimicrobial activity against Acinetobacter baumannii isolate 34 harboring GyrA Ser83-Leu mutation at pH 7.2; outline: as §3
Acinetobacter baumannii [23] = experiment: Antimicrobial activity against Acinetobacter baumannii isolate 40 harboring GyrA Ser83-Leu mutation at pH 7.2; outline: as §3
Acinetobacter baumannii [24] = experiment: Antimicrobial activity against Acinetobacter baumannii isolate 35 harboring GyrA Ser83-Leu mutation at pH 5.8; outline: as §3
Acinetobacter baumannii [25] = experiment: Antimicrobial activity against Acinetobacter baumannii isolate 53 harboring GyrA Ser83-Leu and ParC Ser80-Leu mutation at pH 7.2; outline: as §3
Acinetobacter baumannii [26] = experiment: Antimicrobial activity against Acinetobacter baumannii isolate 28 harboring GyrA Ser83-Leu mutation at pH 7.2; outline: as §4
Acinetobacter baumannii [27] = experiment: Antimicrobial activity against Acinetobacter baumannii isolate 30 harboring GyrA Ser83-Leu mutation at pH 7.2; outline: as §4
Acinetobacter baumannii [28] = experiment: Antimicrobial activity against Acinetobacter baumannii isolate 36 harboring GyrA Ser83-Leu mutation at pH 7.2; outline: as §3
Acinetobacter baumannii [29] = experiment: Antimicrobial activity against Acinetobacter baumannii isolate 16 at pH 5.8; outline: as §5
Acinetobacter baumannii [30] = experiment: Antimicrobial activity against Acinetobacter baumannii isolate 19 harboring GyrA Ser83-Leu mutation at pH 7.2; outline: as §4
Acinetobacter baumannii [31] = experiment: Antimicrobial activity against Acinetobacter baumannii isolate 20 harboring GyrA Ser83-Leu mutation at pH 7.2; outline: as §4
Acinetobacter baumannii [32] = experiment: Antimicrobial activity against Acinetobacter baumannii isolate 19 harboring GyrA Ser83-Leu mutation at pH 5.8; outline: as §5
Acinetobacter baumannii [33] = experiment: Antimicrobial activity against Acinetobacter baumannii isolate 42 harboring GyrA Ser83-Leu mutation at pH 7.2; outline: as §3
Acinetobacter baumannii [34] = experiment: Antimicrobial activity against Acinetobacter baumannii isolate 2 at pH 7.2; outline: as §4
Acinetobacter baumannii [35] = experiment: Antimicrobial activity against Acinetobacter baumannii isolate 56 harboring GyrA Ser83-Leu and ParC Ser80-Leu mutation at pH 5.8; outline: as §2
Acinetobacter baumannii [36] = experiment: Antimicrobial activity against Acinetobacter baumannii isolate 22 harboring GyrA Ser83-Leu mutation at pH 7.2; outline: as §4
Acinetobacter baumannii [37] = experiment: Antimicrobial activity against Acinetobacter baumannii isolate 63 harboring GyrA Ser83-Leu and ParC Glu84-Lys mutation at pH 5.8; outline: as §2
Acinetobacter baumannii [38] = experiment: Antimicrobial activity against Acinetobacter baumannii isolate 52 harboring GyrA Ser83-Leu and ParC Ser80-Leu mutation at pH 7.2; outline: as §3
Acinetobacter baumannii [39] = experiment: Antimicrobial activity against Acinetobacter baumannii isolate 38 harboring GyrA Ser83-Leu mutation at pH 5.8; outline: as §3

Compound	MIC (Acinetobacter baumannii [1]) [µg/mL]	MIC (Acinetobacter baumannii [2]) [µg/mL]	MIC (Acinetobacter baumannii [3]) [µg/mL]	MIC (Acinetobacter baumannii [4]) [µg/mL]	MIC (Acinetobacter baumannii [5]) [µg/mL]	MIC (Acinetobacter baumannii [6]) [µg/mL]	MIC (Acinetobacter baumannii [7]) [µg/mL]	MIC (Acinetobacter baumannii [8]) [µg/mL]	MIC (Acinetobacter baumannii [9]) [µg/mL]	MIC (Acinetobacter baumannii [10]) [µg/mL]	MIC (Acinetobacter baumannii [11]) [µg/mL]	MIC (Acinetobacter baumannii [12]) [µg/mL]	MIC (Acinetobacter baumannii [13]) [µg/mL]	MIC (Acinetobacter baumannii [14]) [µg/mL]	MIC (Acinetobacter baumannii [15]) [µg/mL]	MIC (Acinetobacter baumannii [16]) [µg/mL]	MIC (Acinetobacter baumannii [17]) [µg/mL]	MIC (Acinetobacter baumannii [18]) [µg/mL]	MIC (Acinetobacter baumannii [19]) [µg/mL]	MIC (Acinetobacter baumannii [20]) [µg/mL]	other results
N#Cc1c(N2C[C@@H]3NCCO[C@H]3C2)c(F)cc2c(=O)c(C(=O)O)cn(C3CC3)c12 [FINAFLOXACIN]	64 (≈ 161 µM)	0.06 (≈ 0.151 µM)	2 (≈ 5.02 µM)	2 (≈ 5.02 µM)	1 (≈ 2.51 µM)	8 (≈ 20.1 µM)	0.25 (≈ 0.628 µM)	2 (≈ 5.02 µM)	64 (≈ 161 µM)	2 (≈ 5.02 µM)	0.06 (≈ 0.151 µM)	16 (≈ 40.2 µM)	16 (≈ 40.2 µM)	1 (≈ 2.51 µM)	16 (≈ 40.2 µM)	64 (≈ 161 µM)	64 (≈ 161 µM)	64 (≈ 161 µM)	4 (≈ 10 µM)	0.12 (≈ 0.301 µM)	MIC (Acinetobacter baumannii [21]): 0.03 µg/mL (≈ 0.0753 µM); MIC (Acinetobacter baumannii [22]): 16 µg/mL (≈ 40.2 µM); MIC (Acinetobacter baumannii [23]): 16 µg/mL (≈ 40.2 µM); MIC (Acinetobacter baumannii [24]): 2 µg/mL (≈ 5.02 µM); MIC (Acinetobacter baumannii [25]): 32 µg/mL (≈ 80.3 µM); MIC (Acinetobacter baumannii [26]): 16 µg/mL (≈ 40.2 µM); MIC (Acinetobacter baumannii [27]): 8 µg/mL (≈ 20.1 µM); MIC (Acinetobacter baumannii [28]): 16 µg/mL (≈ 40.2 µM); MIC (Acinetobacter baumannii [29]): 0.12 µg/mL (≈ 0.301 µM); MIC (Acinetobacter baumannii [30]): 0.5 µg/mL (≈ 1.26 µM); MIC (Acinetobacter baumannii [31]): 1 µg/mL (≈ 2.51 µM); MIC (Acinetobacter baumannii [32]): 0.12 µg/mL (≈ 0.301 µM); MIC (Acinetobacter baumannii [33]): 16 µg/mL (≈ 40.2 µM); MIC (Acinetobacter baumannii [34]): 0.5 µg/mL (≈ 1.26 µM); MIC (Acinetobacter baumannii [35]): 4 µg/mL (≈ 10 µM); MIC (Acinetobacter baumannii [36]): 8 µg/mL (≈ 20.1 µM); MIC (Acinetobacter baumannii [37]): 2 µg/mL (≈ 5.02 µM); MIC (Acinetobacter baumannii [38]): 32 µg/mL (≈ 80.3 µM); MIC (Acinetobacter baumannii [39]): 2 µg/mL (≈ 5.02 µM)
O=C(O)c1cn(C2CC2)c2cc(N3CCNCC3)c(F)cc2c1=O [CIPROFLOXACIN]	128 (≈ 386 µM)	2 (≈ 6.04 µM)	> 128	> 128	4 (≈ 12.1 µM)	> 128	0.12 (≈ 0.362 µM)	128 (≈ 386 µM)	128 (≈ 386 µM)	> 128	4 (≈ 12.1 µM)	16 (≈ 48.3 µM)	128 (≈ 386 µM)	0.5 (≈ 1.51 µM)	4 (≈ 12.1 µM)	> 128	> 128	128 (≈ 386 µM)	> 128	2 (≈ 6.04 µM)	MIC (Acinetobacter baumannii [21]): 1 µg/mL (≈ 3.02 µM); MIC (Acinetobacter baumannii [22]): 8 µg/mL (≈ 24.1 µM); MIC (Acinetobacter baumannii [23]): 16 µg/mL (≈ 48.3 µM); MIC (Acinetobacter baumannii [24]): 128 µg/mL (≈ 386 µM); MIC (Acinetobacter baumannii [25]): 128 µg/mL (≈ 386 µM); MIC (Acinetobacter baumannii [26]): 4 µg/mL (≈ 12.1 µM); MIC (Acinetobacter baumannii [27]): 8 µg/mL (≈ 24.1 µM); MIC (Acinetobacter baumannii [28]): 16 µg/mL (≈ 48.3 µM); MIC (Acinetobacter baumannii [29]): 4 µg/mL (≈ 12.1 µM); MIC (Acinetobacter baumannii [30]): 1 µg/mL (≈ 3.02 µM); MIC (Acinetobacter baumannii [31]): 2 µg/mL (≈ 6.04 µM); MIC (Acinetobacter baumannii [32]): 4 µg/mL (≈ 12.1 µM); MIC (Acinetobacter baumannii [33]): 16 µg/mL (≈ 48.3 µM); MIC (Acinetobacter baumannii [34]): 0.06 µg/mL (≈ 0.181 µM); MIC (Acinetobacter baumannii [35]): > 128 µg/mL; MIC (Acinetobacter baumannii [36]): 4 µg/mL (≈ 12.1 µM); MIC (Acinetobacter baumannii [37]): > 128 µg/mL; MIC (Acinetobacter baumannii [38]): 128 µg/mL (≈ 386 µM); MIC (Acinetobacter baumannii [39]): 128 µg/mL (≈ 386 µM)
